Measured values reported in ChEMBL document CHEMBL1132697, “Dual inhibition of phosphodiesterase 4 and matrix metalloproteinases by an (arylsulfonyl)hydroxamic acid template” (J Med Chem, 1999).

The molecules below were run against Stromelysin-1 (Homo sapiens, UniProt P08254) (assay: Inhibition of matrix metalloprotease-3 (MMP-3), stromelysin-1).
In short: (§1)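 Recombinant human enzymes (MMP-1, MMP-2, MMP-3) were used as the source for the inhibition measurements.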

Sequence of Stromelysin-1 (P08254 whole entry): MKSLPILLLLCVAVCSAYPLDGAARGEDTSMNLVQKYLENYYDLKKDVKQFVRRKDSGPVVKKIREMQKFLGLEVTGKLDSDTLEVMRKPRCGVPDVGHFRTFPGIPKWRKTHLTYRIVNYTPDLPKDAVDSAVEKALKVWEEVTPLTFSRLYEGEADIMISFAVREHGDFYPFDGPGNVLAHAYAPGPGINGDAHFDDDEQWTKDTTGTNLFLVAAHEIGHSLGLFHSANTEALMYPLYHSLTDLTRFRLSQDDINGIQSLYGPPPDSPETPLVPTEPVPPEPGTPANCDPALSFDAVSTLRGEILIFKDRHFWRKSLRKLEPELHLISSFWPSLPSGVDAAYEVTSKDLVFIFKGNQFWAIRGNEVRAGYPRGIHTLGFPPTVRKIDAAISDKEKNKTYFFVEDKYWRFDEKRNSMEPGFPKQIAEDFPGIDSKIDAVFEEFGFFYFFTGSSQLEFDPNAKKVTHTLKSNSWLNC

Ki [nM] | SMILES
500 | COc1ccc(S(=O)(=O)[C@H](CCCCc2ccccc2)[C@@H](C)C(=O)NO)cc1
600 | COc1ccc(S(=O)(=O)C(CCCCc2ccccc2)C(C)C(=O)NO)cc1 (centres undefined)
1000 | COc1ccc(S(=O)(=O)C(C)(CCCCc2ccccc2)CC(=O)NO)cc1 (centres undefined)
300 | COc1ccc(S(=O)(=O)C(CC(=O)NO)Cc2ccccc2)cc1 (centres undefined)
200 | COc1ccc(S(=O)(=O)C(CCc2ccccc2)CC(=O)NO)cc1 (centres undefined)
> 10000 | COc1ccc(S(=O)(=O)C(CCCCc2ccccc2)CC(=O)NO)cc1OC (centres undefined)
600 | COc1ccc(S(=O)(=O)C(CCCc2ccccc2)CC(=O)NO)cc1 (centres undefined)
700 | COc1ccc(S(=O)(=O)C(CCCCc2ccccc2)CC(=O)NO)cc1 (centres undefined)

These molecules were tested against 72 kDa type IV collagenase (Homo sapiens, UniProt P08253) (assay: Inhibition of matrix metalloprotease-2 (MMP-2), gelatinase-A).
In short: as §1

Sequence of 72 kDa type IV collagenase (P08253 whole entry): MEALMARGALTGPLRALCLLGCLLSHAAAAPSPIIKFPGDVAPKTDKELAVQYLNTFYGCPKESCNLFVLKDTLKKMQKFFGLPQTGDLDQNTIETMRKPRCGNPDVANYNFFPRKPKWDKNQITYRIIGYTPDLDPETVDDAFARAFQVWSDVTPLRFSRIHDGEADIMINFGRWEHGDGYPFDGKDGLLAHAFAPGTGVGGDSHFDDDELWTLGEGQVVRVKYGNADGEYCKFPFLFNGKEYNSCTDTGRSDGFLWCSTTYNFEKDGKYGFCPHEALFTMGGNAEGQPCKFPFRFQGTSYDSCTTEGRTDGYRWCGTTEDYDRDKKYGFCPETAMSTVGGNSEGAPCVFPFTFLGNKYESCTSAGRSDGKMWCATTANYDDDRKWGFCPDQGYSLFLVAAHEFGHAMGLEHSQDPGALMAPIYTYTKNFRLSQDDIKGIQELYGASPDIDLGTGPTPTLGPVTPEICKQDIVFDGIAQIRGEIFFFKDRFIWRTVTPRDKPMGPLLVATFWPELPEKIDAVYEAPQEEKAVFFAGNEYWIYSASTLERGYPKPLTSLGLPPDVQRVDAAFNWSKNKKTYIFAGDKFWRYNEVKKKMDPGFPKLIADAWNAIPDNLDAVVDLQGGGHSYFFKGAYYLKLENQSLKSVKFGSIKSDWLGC

Ki [nM] | SMILES
10 | COc1ccc(S(=O)(=O)[C@H](CCCCc2ccccc2)[C@@H](C)C(=O)NO)cc1
60 | COc1ccc(S(=O)(=O)C(CCCCc2ccccc2)C(C)C(=O)NO)cc1 (centres undefined)
50 | COc1ccc(S(=O)(=O)C(C)(CCCCc2ccccc2)CC(=O)NO)cc1 (centres undefined)
20 | COc1ccc(S(=O)(=O)C(CC(=O)NO)Cc2ccccc2)cc1 (centres undefined)
30 | COc1ccc(S(=O)(=O)C(CCc2ccccc2)CC(=O)NO)cc1 (centres undefined)
> 10000 | COc1ccc(S(=O)(=O)C(CCCCc2ccccc2)CC(=O)NO)cc1OC (centres undefined)
50 | COc1ccc(S(=O)(=O)C(CCCc2ccccc2)CC(=O)NO)cc1 (centres undefined)
20 | COc1ccc(S(=O)(=O)C(CCCCc2ccccc2)CC(=O)NO)cc1 (centres undefined)

Each molecule was assayed against T1, Interstitial collagenase (Homo sapiens, UniProt P03956) (assay: Inhibition of matrix metalloprotease-1 (MMP-1), fibroblast collagenase.).
T1 sequence (P03956 whole entry): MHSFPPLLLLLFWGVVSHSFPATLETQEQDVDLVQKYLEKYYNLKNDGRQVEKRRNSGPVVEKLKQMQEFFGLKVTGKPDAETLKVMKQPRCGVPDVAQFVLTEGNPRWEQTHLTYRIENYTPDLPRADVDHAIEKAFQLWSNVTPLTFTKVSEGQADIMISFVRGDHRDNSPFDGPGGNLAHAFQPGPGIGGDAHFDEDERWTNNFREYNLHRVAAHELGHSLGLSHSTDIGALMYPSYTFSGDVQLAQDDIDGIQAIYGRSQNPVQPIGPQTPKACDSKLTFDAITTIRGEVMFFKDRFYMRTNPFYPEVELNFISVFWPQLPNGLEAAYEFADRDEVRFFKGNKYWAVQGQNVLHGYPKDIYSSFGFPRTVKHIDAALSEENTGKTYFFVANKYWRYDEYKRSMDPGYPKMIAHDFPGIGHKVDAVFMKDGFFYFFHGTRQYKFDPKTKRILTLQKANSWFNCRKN
In short: as §1

Ki [nM] | SMILES
2000 | COc1ccc(S(=O)(=O)[C@H](CCCCc2ccccc2)[C@@H](C)C(=O)NO)cc1
2000 | COc1ccc(S(=O)(=O)C(CCCCc2ccccc2)C(C)C(=O)NO)cc1 (centres undefined)
2000 | COc1ccc(S(=O)(=O)C(C)(CCCCc2ccccc2)CC(=O)NO)cc1 (centres undefined)
1000 | COc1ccc(S(=O)(=O)C(CC(=O)NO)Cc2ccccc2)cc1 (centres undefined)
4000 | COc1ccc(S(=O)(=O)C(CCc2ccccc2)CC(=O)NO)cc1 (centres undefined)
> 10000 | COc1ccc(S(=O)(=O)C(CCCCc2ccccc2)CC(=O)NO)cc1OC (centres undefined)
2000 | COc1ccc(S(=O)(=O)C(CCCc2ccccc2)CC(=O)NO)cc1 (centres undefined)
5000 | COc1ccc(S(=O)(=O)C(CCCCc2ccccc2)CC(=O)NO)cc1 (centres undefined)
